{
  "source": "ChEMBL document CHEMBL4014276",
  "about": "“Diphenylurea derivatives for combating methicillin- and vancomycin-resistant Staphylococcus aureus” (Eur J Med Chem, 2017)",
  "key": {"[1]": {"system": "Staphylococcus aureus", "assay": "Antibacterial activity against methicillin-resistant Staphylococcus aureus USA100 NRS382 clinical isolate preincubated followed by bacterial subculturing for 2 weeks", "type": "functional"}, "[2]": {"system": "Staphylococcus aureus", "assay": "Bactericidal activity against vancomycin-resistant Staphylococcus aureus VRSA4 after 18 hrs by broth microdilution method", "type": "functional", "settings": "VRSA4, 18 h", "procedure,_shortened": "(§1)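 From MIC wells without visible growth, 5 uL spotted onto Tryptic soy agar, incubated 37 °C for at least 18 h; MBC taken as lowest concentration giving 99.9% growth inhibition.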"}, "[3]": {"system": "Staphylococcus aureus", "assay": "Antibacterial activity against methicillin-resistant Staphylococcus aureus USA100 NRS382 clinical isolate after 20 hrs by broth microdilution method", "type": "functional", "settings": "USA100 NRS382, 20 h", "procedure,_shortened": "(§2)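 CLSI broth microdilution in cation-adjusted Mueller Hinton broth; compounds serially diluted, triplicate samples; 37 °C, 20 h. MIC read visually as lowest concentration with no visible growth; mean of triplicate determinations reported.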"}, "[4]": {"assay": "Half life in naive Sprague-Dawley rat at 50 mg/kg ,po administered via gavage by LC-MS/MS method", "type": "ADME, organism-based", "settings": "in vivo", "procedure,_shortened": "(§3)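 Male naïve rats, three animals; single oral gavage dose in 5% ethanol, 45% PEG 400, 50% water. Blood drawn into EDTA-K2 tubes over 24 h post dose; plasma protein-precipitated with acetonitrile, parent quantified by LC/MS/MS.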"}, "[5]": {"assay": "Intrinsic clearance in human liver microsomes in absence of NADPH by LC-MS/MS method", "type": "ADME, microsome", "settings": "read-out: CLH"}, "[6]": {"system": "Staphylococcus aureus", "assay": "Bactericidal activity against vancomycin-resistant Staphylococcus aureus VRSA10 after 18 hrs by broth microdilution method", "type": "functional", "settings": "VRSA10, 18 h", "procedure,_shortened": "as §1"}, "[7]": {"assay": "Tmax in naive Sprague-Dawley rat at 50 mg/kg ,po administered via gavage by LC-MS/MS method", "type": "ADME, organism-based", "settings": "in vivo", "procedure,_shortened": "as §3"}, "[8]": {"system": "Staphylococcus aureus", "assay": "Antibacterial activity against vancomycin-resistant Staphylococcus aureus VRSA4 after 20 hrs by broth microdilution method", "type": "functional", "settings": "VRSA4, 20 h", "procedure,_shortened": "as §2"}, "[9]": {"system": "Staphylococcus aureus", "assay": "Bactericidal activity against methicillin-resistant Staphylococcus aureus USA400 NRS123 clinical isolate after 18 hrs by broth microdilution method", "type": "functional", "settings": "USA400 NRS123, 18 h", "procedure,_shortened": "as §1"}, "[10]": {"system": "Staphylococcus aureus", "assay": "Bactericidal activity against methicillin-resistant Staphylococcus aureus USA300 NRS384 clinical isolate after 18 hrs by broth microdilution method", "type": "functional", "settings": "USA300 NRS384, 18 h", "procedure,_shortened": "as §1"}, "[11]": {"system": "Staphylococcus aureus", "assay": "Bactericidal activity against Staphylococcus aureus RN4220 NRS107 clinical isolate after 18 hrs by broth microdilution method", "type": "functional", "settings": "RN4220 NRS107, 18 h", "procedure,_shortened": "as §1"}, "[12]": {"system": "Staphylococcus aureus", "assay": "Antibacterial activity against methicillin-resistant Staphylococcus aureus USA200 NRS383 clinical isolate after 20 hrs by broth microdilution method", "type": "functional", "settings": "USA200 NRS383, 20 h", "procedure,_shortened": "as §2"}, "[13]": {"system": "Staphylococcus aureus", "assay": "Bactericidal activity against methicillin-resistant Staphylococcus aureus USA400 NRS123 clinical isolate assessed as disruption of bacterial membrane by measuring leakage of 260 nM absorbing material at 5 times MIC after 30 mins by spectrophotometric method", "type": "functional"}, "[14]": {"system": "Staphylococcus aureus", "assay": "Bactericidal activity against methicillin-resistant Staphylococcus aureus USA100 NRS382 clinical isolate after 18 hrs by broth microdilution method", "type": "functional", "settings": "USA100 NRS382, 18 h", "procedure,_shortened": "as §1"}, "[15]": {"assay": "Mean residence time in naive Sprague-Dawley rat at 50 mg/kg ,po administered via gavage by LC-MS/MS method", "type": "ADME, organism-based", "settings": "in vivo", "procedure,_shortened": "as §3"}, "[16]": {"assay": "Terminal elimination rate constant in naive Sprague-Dawley rat at 50 mg/kg ,po administered via gavage by LC-MS/MS method", "type": "ADME, organism-based", "settings": "in vivo, read-out: LZ (converted)", "procedure,_shortened": "as §3"}, "[17]": {"system": "Staphylococcus aureus", "assay": "Bactericidal activity against methicillin-resistant Staphylococcus aureus USA400 assessed as time required to reduce log10CFU of bacterial load at 4 times MIC by time kill assay", "type": "functional"}, "[18]": {"assay": "Intrinsic clearance in human liver microsomes in presence of NADPH by LC-MS/MS method", "type": "ADME, microsome", "settings": "read-out: CLH"}, "[19]": {"assay": "Apparent permeability across apical to basolateral side in human Caco2 cells at 10 uM after 2 hrs by LC-MS/MS method", "type": "ADME, cell-based", "settings": "Caco-2"}, "[20]": {"assay": "Half life in human liver microsomes in presence of NADPH by LC-MS/MS method", "type": "ADME, microsome"}, "[21]": {"system": "Staphylococcus aureus", "assay": "Antibacterial activity against methicillin-resistant Staphylococcus aureus USA200 NRS383 clinical isolate preincubated followed by bacterial subculturing for 2 weeks", "type": "functional"}, "[22]": {"system": "HaCaT", "assay": "Cytotoxicity against human HaCaT cells up to 64 ug/ml after 2 hrs by MTS assay", "type": "cell-based", "procedure,_shortened": "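Keratinocytes grown in DMEM with 10% FBS at 37 °C, 5% CO2; exposed in triplicate to 8, 16, 32 and 64 µg/mL for 2 h. DMSO-matched controls. MTS added for 4 h, absorbance at 490 nm. Viability expressed as % of DMSO-treated cells (mean of triplicate ± SD); one-way ANOVA with Dunnett's test, P < 0.05.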"}, "[23]": {"system": "Staphylococcus aureus", "assay": "Bactericidal activity against methicillin-resistant Staphylococcus aureus USA400 infected in mouse J774 cells assessed as reduction in colony forming units at 16 ug/ml after 4 hrs by time kill assay relative to control", "type": "functional", "set-up": "scale not given: the % may be the effect or the level left", "procedure,_shortened": "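J774 murine macrophages in DMEM/10% FBS infected with MRSA USA400 at MOI ~100:1 for 1 h, extracellular bacteria killed with gentamicin 50 µg/mL; treated at 16 µg/mL in triplicate; after 4, 8 or 24 h cells washed, lysed with 0.1% Triton X-100, plated for CFU; percent reduction versus untreated, t-test.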"}, "[24]": {"system": "Staphylococcus aureus", "assay": "Antibacterial activity against methicillin-resistant Staphylococcus aureus USA300 NRS384 clinical isolate after 20 hrs by broth microdilution method", "type": "functional", "settings": "USA300 NRS384, 20 h", "procedure,_shortened": "as §2"}, "[25]": {"system": "Staphylococcus aureus", "assay": "Antibacterial activity against vancomycin-resistant Staphylococcus aureus VRSA10 after 20 hrs by broth microdilution method", "type": "functional", "settings": "VRSA10, 20 h", "procedure,_shortened": "as §2"}, "[26]": {"assay": "Cmax in naive Sprague-Dawley rat at 50 mg/kg ,po administered via gavage by LC-MS/MS method", "type": "ADME, organism-based", "set-up": "dose 50 mg/kg, route oral", "settings": "in vivo", "procedure,_shortened": "as §3"}, "[27]": {"system": "Staphylococcus aureus", "assay": "Antibacterial activity against methicillin-resistant Staphylococcus aureus USA400 infected in Caenorhabditis elegans AU37 harboring (sek-1(km4);glp-4(bn2)I) mutant assessed as reduction in colony forming units at 10 ug/ml after 20 hrs by microscopic method relative to control", "type": "functional", "set-up": "scale not given: the % may be the effect or the level left", "procedure,_shortened": "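C. elegans AU37 L4/adult worms infected on MRSA USA400 lawn 6 h, washed in M9; 15-25 worms per well treated with 10 µg/mL in triplicate for 20 h, PBS negative control; worms lysed with silicon carbide, plated on TSA with 5 µg/mL nalidixic acid, 37 °C 18 h; CFU per worm, Student's t-test with Holm-Sidak correction.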"}, "[28]": {"system": "Staphylococcus aureus", "assay": "Bactericidal activity against methicillin-resistant Staphylococcus aureus USA400 infected in mouse J774 cells assessed as reduction in colony forming units at 16 ug/ml after 8 hrs by time kill assay relative to control", "set-up": "scale not given: the % may be the effect or the level left"}, "[29]": {"system": "Staphylococcus aureus", "assay": "Antibacterial activity against Staphylococcus aureus RN4220 NRS107 clinical isolate after 20 hrs by broth microdilution method", "type": "functional", "settings": "RN4220 NRS107, 20 h", "procedure,_shortened": "as §2"}, "[30]": {"system": "Staphylococcus aureus", "assay": "Antibacterial activity against methicillin-resistant Staphylococcus aureus USA400 NRS123 clinical isolate after 20 hrs by broth microdilution method", "type": "functional", "settings": "USA400 NRS123, 20 h", "procedure,_shortened": "as §2"}, "[31]": {"assay": "Efflux ratio of apparent permeability across basolateral to apical over apical to basolateral side in human Caco2 cells at 10 uM after 2 hrs by LC-MS/MS method", "type": "ADME, cell-based", "settings": "Caco-2"}},
  "note": "The source made the active and inactive calls. The calls are words filed in the database; no cut-off is given here.",
  "data": [
    {"smiles": "C/C(=N\\NC(=N)N)c1ccc(NC(=O)Nc2ccc(OC3CCCCCC3)cc2)cc1", "values": [
      {"measurement": "Activity", "setting": "[1]", "value": "Active"},
      {"measurement": "MBC", "setting": "[2]", "value": 4, "unit": "µg/mL"},
      {"measurement": "MIC", "setting": "[3]", "value": 2, "unit": "µg/mL"},
      {"measurement": "half-life", "setting": "[4]", "value": 959, "unit": "min"},
      {"measurement": "microsomal CLint", "setting": "[5]", "value": 42.9, "unit": "µL/min/mg"},
      {"measurement": "MBC", "setting": "[6]", "value": 8, "unit": "µg/mL"},
      {"measurement": "Tmax", "setting": "[7]", "value": 9.33, "unit": "h"},
      {"measurement": "MIC", "setting": "[8]", "value": 2, "unit": "µg/mL"},
      {"measurement": "MBC", "setting": "[9]", "value": 4, "unit": "µg/mL"},
      {"measurement": "MBC", "setting": "[10]", "value": 4, "unit": "µg/mL"},
      {"measurement": "MBC", "setting": "[11]", "value": 4, "unit": "µg/mL"},
      {"measurement": "MIC", "setting": "[12]", "value": 2, "unit": "µg/mL"},
      {"measurement": "Activity", "setting": "[13]", "value": "inactive"},
      {"measurement": "MBC", "setting": "[14]", "value": 4, "unit": "µg/mL"},
      {"measurement": "MRT", "setting": "[15]", "value": 28.4, "unit": "h"},
      {"measurement": "k el", "setting": "[16]", "value": "1.25e-05", "unit": "s⁻¹"},
      {"measurement": "Time", "setting": "[17]", "value": "<=4 hr"},
      {"measurement": "microsomal CLint", "setting": "[18]", "value": 33.9, "unit": "µL/min/mg"},
      {"measurement": "Papp A→B at 2 h, 10 µM", "setting": "[19]", "value": 0.039, "unit": "×10⁻⁶ cm/s"},
      {"measurement": "half-life", "setting": "[20]", "value": 68.2, "unit": "min"},
      {"measurement": "Activity", "setting": "[21]", "value": "Active"},
      {"measurement": "Activity", "setting": "[22]", "value": "Non-Toxic"},
      {"measurement": "Activity", "setting": "[23]", "value": 5, "unit": "%"},
      {"measurement": "MIC", "setting": "[24]", "value": 2, "unit": "µg/mL"},
      {"measurement": "MIC", "setting": "[25]", "value": 8, "unit": "µg/mL"},
      {"measurement": "Cmax", "setting": "[26]", "value": 16.3, "unit": "ng/mL"},
      {"measurement": "Activity", "setting": "[27]", "value": ">50", "unit": "%"},
      {"measurement": "Activity", "setting": "[28]", "value": 35.7, "unit": "%"},
      {"measurement": "MIC", "setting": "[29]", "value": 2, "unit": "µg/mL"},
      {"measurement": "MIC", "setting": "[30]", "value": 4, "unit": "µg/mL"},
      {"measurement": "efflux ratio at 2 h, 10 µM", "setting": "[31]", "value": "> 1000"}
    ]}
  ]
}
